{"source": "ChEMBL document CHEMBL6153131", "about": "“Rational Design and Optimization of a Potent IDO1 Proteolysis Targeting Chimera (PROTAC)” (J Med Chem, 2025)", "key": {"[1]": {"target": "T1, Protein cereblon/Indoleamine 2,3-dioxygenase 1 (Homo sapiens, UniProt P14902+Q96SW2)", "assay": "PROTAC activity at CRBN/IDO1 in human GBM43 cell assessed as induction of IDO1 degradation at 0.003 uM pretreated with IFN-gamma for 24 hrs followed by compound addition and measured after 24 hrs by Western blotting analysis (reference value: 100%)", "type": "cell-based", "summary_of_the_method": "(§1)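 GBM43 patient-derived cells given an extended dose range of PROTAC for 24 h. Protein analysed by Western blot for IDO1, and IFNγ-induced IDO1 normalised to untreated samples. n = 3 independent experiments; data as mean ± SEM.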"}, "[2]": {"target": "T1, Protein cereblon/Indoleamine 2,3-dioxygenase 1", "assay": "PROTAC activity at CRBN/IDO1 in human U87 cells assessed as induction of IDO1 degradation at 100 nM at 1 uM pretreated with IFN-gamma for 24 hrs followed by compound addition and measured after 24 hrs in presence of MG132 by Western blotting analysis", "type": "cell-based"}, "[3]": {"target": "T1, Protein cereblon/Indoleamine 2,3-dioxygenase 1", "assay": "PROTAC activity at CRBN/IDO1 in human U87 cells assessed as induction of IDO1 degradation by measuring remaining activity at 3 uM pretreated with IFN-gamma for 24 hrs followed by compound addition and measured after 24 hrs by Western blotting analysis (reference value: 100%)", "type": "cell-based", "summary_of_the_method": "(§2)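 U87 cells given an extended dose range of PROTAC for 24 h, then Western blot for IDO1. IFNγ-induced IDO1 levels normalised to untreated samples. n = 3 independent experiments; mean ± SEM.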"}, "[4]": {"target": "T1, Protein cereblon/Indoleamine 2,3-dioxygenase 1", "assay": "PROTAC activity at CRBN/IDO1 in human GBM43 cell assessed as induction of IDO1 degradation at 0.01 uM pretreated with IFN-gamma for 24 hrs followed by compound addition and measured after 24 hrs by Western blotting analysis (reference value: 100%)", "type": "cell-based", "summary_of_the_method": "as §1"}, "SK-OV-3": {"system": "SK-OV-3", "assay": "Inhibition of kynurenine production in human SK-OV-3 cells pretreated with IFN-gamma for 24 hrs followed by compound addition and measured after 24 hrs by Ehrlich's reagent based analysis", "type": "functional, cell-based", "details": "dose 50-100 nM"}, "[5]": {"assay": "Half life in female C57BL/6J mouse brain at 50 mg/kg, ip by LC-MS/MS analysis", "type": "ADME, organism-based"}, "[6]": {"target": "T1, Protein cereblon/Indoleamine 2,3-dioxygenase 1", "assay": "PROTAC activity at CRBN/IDO1 in human PC-3 cells assessed as induction of IDO1 degradation pretreated with IFN-gamma for 24 hrs followed by compound addition and measured after 24 hrs by Western blotting analysis", "type": "cell-based", "details": "dose 50-100 nM", "summary_of_the_method": "(§3)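 Cells had IDO1 induced with IFNγ, then were treated at the indicated concentrations for 24 h. Lines: PDX-6 and PDX-38 adult GBM PDX cells, U87 overexpressing GFP-fused IDO1, PC-3, KNS42, MDA-MB-231, SW-1990 and SKOV-3. Lysates probed for IDO1 and GAPDH by Western blot; representative of 3 separate replicates.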"}, "[7]": {"target": "T1, Protein cereblon/Indoleamine 2,3-dioxygenase 1", "assay": "PROTAC activity at CRBN/IDO1 in human GBM43 cell assessed as induction of IDO1 degradation at 0.03 uM pretreated with IFN-gamma for 24 hrs followed by compound addition and measured after 24 hrs by Western blotting analysis (reference value: 100%)", "type": "cell-based", "summary_of_the_method": "as §1"}, "[8]": {"target": "T1, Protein cereblon/Indoleamine 2,3-dioxygenase 1", "assay": "PROTAC activity at CRBN/IDO1 in human U87 cells assessed as induction of IDO1 degradation by measuring remaining activity at 10 uM pretreated with IFN-gamma for 24 hrs followed by compound addition and measured after 24 hrs by Western blotting analysis (reference value: 100%)", "type": "cell-based", "summary_of_the_method": "as §2"}, "[9]": {"target": "T1, Protein cereblon/Indoleamine 2,3-dioxygenase 1", "assay": "Binding affinity to CRBN/6His-tagged recombinant IDO1 (unknown origin) assessed as ternary complex formation by measuring half life by Biolayer Interferometry assay", "type": "protein assay"}, "MDA-MB-231": {"system": "MDA-MB-231", "assay": "Inhibition of kynurenine production in human MDA-MB-231 cells pretreated with IFN-gamma for 24 hrs followed by compound addition and measured after 24 hrs by Ehrlich's reagent based analysis", "type": "functional, cell-based", "details": "dose 50-100 nM"}, "[10]": {"target": "T1, Protein cereblon/Indoleamine 2,3-dioxygenase 1", "assay": "PROTAC activity at CRBN/IDO1 in human KNS-42 cells assessed as induction of IDO1 degradation pretreated with IFN-gamma for 24 hrs followed by compound addition and measured after 24 hrs by Western blotting analysis", "type": "cell-based", "details": "dose 50-100 nM", "summary_of_the_method": "as §3"}, "[11]": {"target": "T1, Protein cereblon/Indoleamine 2,3-dioxygenase 1", "assay": "PROTAC activity at CRBN/IDO1 in human PDX-38 cells assessed as induction of IDO1 degradation pretreated with IFN-gamma for 24 hrs followed by compound addition and measured after 24 hrs by Western blotting analysis", "type": "cell-based", "details": "dose 50-100 nM", "summary_of_the_method": "as §3"}, "[12]": {"target": "T1, Protein cereblon/Indoleamine 2,3-dioxygenase 1", "assay": "PROTAC activity at CRBN/IDO1 in human PDX-6 cells assessed as induction of IDO1 degradation pretreated with IFN-gamma for 24 hrs followed by compound addition and measured after 24 hrs by Western blotting analysis", "type": "cell-based", "details": "dose 50-100 nM", "summary_of_the_method": "as §3"}, "[13]": {"target": "T1, Protein cereblon/Indoleamine 2,3-dioxygenase 1", "assay": "PROTAC activity at CRBN/IDO1 in human U87 cells assessed as induction of IDO1 degradation by measuring remaining activity at 0.01 uM pretreated with IFN-gamma for 24 hrs followed by compound addition and measured after 24 hrs by Western blotting analysis (reference value: 100%)", "type": "cell-based", "summary_of_the_method": "as §2"}, "[14]": {"target": "T1, Protein cereblon/Indoleamine 2,3-dioxygenase 1", "assay": "PROTAC activity at CRBN/IDO1 in human SW1990 cells assessed as induction of IDO1 degradation pretreated with IFN-gamma for 24 hrs followed by compound addition and measured after 24 hrs by Western blotting analysis", "type": "cell-based", "details": "dose 50-100 nM", "summary_of_the_method": "as §3"}, "[15]": {"target": "T1, Protein cereblon/Indoleamine 2,3-dioxygenase 1", "assay": "PROTAC activity at CRBN/IDO1 in human U87 cells assessed as induction of IDO1 degradation at 100 nM at 0.5 uM pretreated with IFN-gamma for 24 hrs followed by compound addition and measured after 24 hrs in presence of MLN4924 by Western blotting analysis", "type": "cell-based"}, "Kelly": {"system": "Kelly", "assay": "Downregulation of SALL4 protein level in human Kelly cells at 1 uM incubated for 24 hrs by proteomics analysis", "type": "functional, cell-based"}, "[16]": {"target": "T1, Protein cereblon/Indoleamine 2,3-dioxygenase 1", "assay": "PROTAC activity at CRBN/IDO1 in human U87 cells assessed as induction of IDO1 degradation by measuring maximum efficacy at 100 nM pretreated with IFN-gamma for 24 hrs followed by compound addition and measured after 24 hrs by Western blotting analysis relative to control", "type": "cell-based", "summary_of_the_method": "(§4)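 IDO1 in U87 cells induced with 50 ng/mL human IFN-γ, then compound given across an extended dose range for 24 h. IDO1 and GAPDH read by Western blot; IDO1 levels normalized to untreated; DC50 from n = 3 independent experiments.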"}, "[17]": {"target": "T1, Protein cereblon/Indoleamine 2,3-dioxygenase 1", "assay": "PROTAC activity at CRBN/IDO1 in human U87 cells assessed as induction of IDO1 degradation by measuring remaining activity at 0.1 uM pretreated with IFN-gamma for 24 hrs followed by compound addition and measured after 24 hrs by Western blotting analysis (reference value: 100%)", "type": "cell-based", "summary_of_the_method": "as §2"}, "[18]": {"target": "T1, Protein cereblon/Indoleamine 2,3-dioxygenase 1", "assay": "PROTAC activity at CRBN/IDO1 in human GBM43 cell assessed as induction of IDO1 degradation at 3 uM pretreated with IFN-gamma for 24 hrs followed by compound addition and measured after 24 hrs by Western blotting analysis (reference value: 100%)", "type": "cell-based", "summary_of_the_method": "as §1"}, "[19]": {"target": "T1, Protein cereblon/Indoleamine 2,3-dioxygenase 1", "assay": "PROTAC activity at CRBN/IDO1 in human U87 cells assessed as induction of IDO1 degradation by measuring remaining activity at 50 nM pretreated with IFN-gamma for 24 hrs followed by compound addition and measured after 24 hrs by Western blotting analysis (reference value: 100%)", "type": "cell-based"}, "[20]": {"target": "T1, Protein cereblon/Indoleamine 2,3-dioxygenase 1", "assay": "PROTAC activity at CRBN/IDO1 in human U87 cell assessed as induction of IDO1 degradation pretreated with IFN-gamma for 24 hrs followed by compound addition and measured after 24 hrs by Western blot analysis", "type": "cell-based", "summary_of_the_method": "as §4"}}, "note": "Activity calls are given as the source filed them. The rule behind the calls is not given here.", "data": [{"smiles": "C[C@@H](C(=O)Nc1cccc(OC2CCN(C(=O)CN3CCC(N4CCN(c5ccc6c(c5)C(=O)N(C5CCC(=O)NC5=O)C6=O)CC4)CC3)CC2)c1)[C@H]1CC[C@@H](c2ccnc3ccc(F)cc32)CC1", "note": "(stereo partly drawn)", "values": [{"measurement": "Activity", "setting": "[1]", "value": 75, "unit": "%"}, {"measurement": "Activity", "setting": "[2]", "value": "inactive"}, {"measurement": "Activity", "setting": "[3]", "value": 55, "unit": "%"}, {"measurement": "Activity", "setting": "[4]", "value": 61, "unit": "%"}, {"measurement": "inhibition", "setting": "SK-OV-3", "value": "Dose-dependent-effect"}, {"measurement": "half-life", "setting": "[5]", "value": 11.8, "unit": "h"}, {"measurement": "Activity", "setting": "[6]", "value": "Dose-dependent-effect"}, {"measurement": "Activity", "setting": "[7]", "value": 34, "unit": "%"}, {"measurement": "Activity", "setting": "[8]", "value": 69, "unit": "%"}, {"measurement": "T1/2", "setting": "[9]", "value": 0.289, "unit": "h"}, {"measurement": "inhibition", "setting": "MDA-MB-231", "value": "Dose-dependent-effect"}, {"measurement": "Activity", "setting": "[10]", "value": "Dose-dependent-effect"}, {"measurement": "Activity", "setting": "[11]", "value": "Dose-dependent-effect"}, {"measurement": "Activity", "setting": "[12]", "value": "Dose-dependent-effect"}, {"measurement": "Activity", "setting": "[13]", "value": 48, "unit": "%"}, {"measurement": "Activity", "setting": "[14]", "value": "Dose-dependent-effect"}, {"measurement": "Activity", "setting": "[15]", "value": "inactive"}, {"measurement": "Activity", "setting": "Kelly", "value": "Active"}, {"measurement": "Emax", "setting": "[16]", "value": 88, "unit": "%"}, {"measurement": "Activity", "setting": "[17]", "value": 12, "unit": "%"}, {"measurement": "Activity", "setting": "[18]", "value": 77, "unit": "%"}, {"measurement": "Activity", "setting": "[19]", "value": 28, "unit": "%"}, {"measurement": "DC50", "setting": "[20]", "value": 7.1, "unit": "nM"}]}]}
